Measured values taken from ChEMBL document CHEMBL1155361, “Anti-oxidant, anti-fungal and anti-leishmanial activities of novel 3-[4-(1H-imidazol-1-yl) phenyl]prop-2-en-1-ones” (Eur J Med Chem, 2009).
≈ marks a conversion by molar mass, not a printed value.

Legend:
Aspergillus fumigatus = assay: Antimicrobial activity against Aspergillus fumigatus at 100 ug/ml after 24 hrs by cup diffusion method; assay type: functional; details: for zone of inhibition at 100 µg/mL: read-out: DIZ
Outline: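 Cup diffusion on potato dextrose agar plates inoculated with the fungus, with samples dissolved in DMSO. Incubated at 45 °C for A. fumigatus. Read the diameter of the clear zone of inhibition around the sample.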

Trichoderma viride = assay: Antimicrobial activity against Trichoderma viride at 100 ug/ml after 24 hrs by cup diffusion method; assay type: functional; details: for zone of inhibition at 100 µg/mL: read-out: DIZ
Outline: (§1)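 Cup diffusion on fungus-inoculated potato dextrose agar plates, with samples in DMSO. Incubated at 30 °C. Read the diameter of the clear inhibition zone surrounding the sample.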

[1] = Antioxidant activity assessed as superoxide radical scavenging activity at 0.5 mM by NBT reduction assay; assay type: functional
Outline: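 Superoxide generated by an NADH/phenazine methosulphate system. The mix held 40 µl of 280 µM NADH, 40 µl of 80 µM NBT, 20 µl of 8 µM PMS, 10 µl of 1 mM sample in DMSO, and 0.1 M phosphate buffer pH 7.4 (concentrations are of the added solutions). Ran at room temperature, read formazan at 560 nm, and calculated %RSA = 100 − (OD test/OD control × 100).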

Aspergillus niger = assay: Antimicrobial activity against Aspergillus niger at 100 ug/ml after 24 hrs by cup diffusion method; assay type: functional; details: for zone of inhibition at 100 µg/mL: read-out: DIZ; outline: as §1
Yarrowia lipolytica = assay: Antimicrobial activity against Candida lipolytica at 100 ug/ml after 24 hrs by cup diffusion method; assay type: functional; details: for zone of inhibition at 100 µg/mL: read-out: DIZ; outline: as §1
Leishmania major = assay: Antileishmanial activity against Leishmania major promastigotes after 72 hrs; assay type: functional, organism-based
Outline: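 Cultured Leishmania major parasites in M199 with 10% foetal bovine serum, 25 mM HEPES, and penicillin/streptomycin, at 24 °C with shaking. Harvested log-phase cells and diluted them to 2 × 10^6 cells/ml. Made 1 mg/ml DMSO stocks and serially diluted them in medium. Used DMSO as the negative control and amphotericin B as the positive control.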

O=C(/C=C/c1ccc(-n2ccnc2)cc1)c1ccc(F)cc1
zone of inhibition at 100 µg/mL (Aspergillus fumigatus): 1 mm
zone of inhibition at 100 µg/mL (Trichoderma viride): 1 mm
Activity [1]: 64.5%
zone of inhibition at 100 µg/mL (Aspergillus niger): 2 mm
zone of inhibition at 100 µg/mL (Yarrowia lipolytica): 1 mm
IC50 (Leishmania major): 0.71 µg/mL (≈ 2.43 µM)

O=C(/C=C/c1ccc(-n2ccnc2)cc1)c1ccc(I)cc1
zone of inhibition at 100 µg/mL (Aspergillus fumigatus): 10 mm
zone of inhibition at 100 µg/mL (Trichoderma viride): 2 mm
Activity [1]: 40.4%
zone of inhibition at 100 µg/mL (Aspergillus niger): 2 mm
zone of inhibition at 100 µg/mL (Yarrowia lipolytica): 3 mm
IC50 (Leishmania major): 0.92 µg/mL (≈ 2.3 µM)

O=C(/C=C/c1ccc(-n2ccnc2)cc1)c1ccccc1Cl
zone of inhibition at 100 µg/mL (Aspergillus fumigatus): 19 mm
zone of inhibition at 100 µg/mL (Trichoderma viride): 5 mm
Activity [1]: 70.4%
zone of inhibition at 100 µg/mL (Aspergillus niger): 5 mm
zone of inhibition at 100 µg/mL (Yarrowia lipolytica): 5 mm
IC50 (Leishmania major): 0.93 µg/mL (≈ 3.01 µM)

O=C(/C=C/c1ccc(-n2ccnc2)cc1)c1c(Cl)cccc1Cl
zone of inhibition at 100 µg/mL (Aspergillus fumigatus): 20 mm
zone of inhibition at 100 µg/mL (Trichoderma viride): 6 mm
Activity [1]: 47.7%
zone of inhibition at 100 µg/mL (Aspergillus niger): 4 mm
zone of inhibition at 100 µg/mL (Yarrowia lipolytica): 7 mm
IC50 (Leishmania major): 0.67 µg/mL (≈ 1.95 µM)

O=C(/C=C/c1ccc(-n2ccnc2)cc1)c1ccccc1F
zone of inhibition at 100 µg/mL (Aspergillus fumigatus): 17 mm
zone of inhibition at 100 µg/mL (Trichoderma viride): 5 mm
Activity [1]: 79.2%
zone of inhibition at 100 µg/mL (Aspergillus niger): 3 mm
zone of inhibition at 100 µg/mL (Yarrowia lipolytica): 5 mm
IC50 (Leishmania major): 0.98 µg/mL (≈ 3.35 µM)

O=C(/C=C/c1ccc(-n2ccnc2)cc1)c1cccc(O)c1
zone of inhibition at 100 µg/mL (Aspergillus fumigatus): 5 mm
zone of inhibition at 100 µg/mL (Trichoderma viride): 6 mm
Activity [1]: 8.65%
zone of inhibition at 100 µg/mL (Aspergillus niger): 5 mm
zone of inhibition at 100 µg/mL (Yarrowia lipolytica): 5 mm
IC50 (Leishmania major): 0.96 µg/mL (≈ 3.31 µM)

C[C@@H]1[C@H](O)[C@@H](C)/C=C/C=C/C=C/C=C/C=C/C=C/C=C/[C@H](O[C@@H]2O[C@H](C)[C@@H](O)[C@H](N)[C@@H]2O)C[C@@H]2O[C@](O)(C[C@@H](O)C[C@@H](O)[C@H](O)CC[C@@H](O)C[C@@H](O)CC(=O)O[C@H]1C)C[C@H](O)[C@H]2C(=O)O [AMPHOTERICIN B]
IC50 (Leishmania major): 0.56 µg/mL (≈ 0.606 µM)

O=C(/C=C/c1ccc(-n2ccnc2)cc1)c1ccc(F)c(F)c1
zone of inhibition at 100 µg/mL (Aspergillus fumigatus): 18 mm
zone of inhibition at 100 µg/mL (Trichoderma viride): 3 mm
Activity [1]: 8.3%
zone of inhibition at 100 µg/mL (Aspergillus niger): 4 mm
zone of inhibition at 100 µg/mL (Yarrowia lipolytica): 4 mm
IC50 (Leishmania major): 0.89 µg/mL (≈ 2.87 µM)

O=C(/C=C/c1ccc(-n2ccnc2)cc1)c1ccc(Cl)c(Cl)c1
zone of inhibition at 100 µg/mL (Aspergillus fumigatus): 10 mm
zone of inhibition at 100 µg/mL (Trichoderma viride): 6 mm
Activity [1]: 0.4%
zone of inhibition at 100 µg/mL (Aspergillus niger): 2 mm
zone of inhibition at 100 µg/mL (Yarrowia lipolytica): 7 mm
IC50 (Leishmania major): 0.99 µg/mL (≈ 2.88 µM)

O=C(/C=C/c1ccc(-n2ccnc2)cc1)c1ccc(Cl)cc1Cl
zone of inhibition at 100 µg/mL (Aspergillus fumigatus): 15 mm
zone of inhibition at 100 µg/mL (Trichoderma viride): 2 mm
Activity [1]: 3.3%
zone of inhibition at 100 µg/mL (Aspergillus niger): 1 mm
zone of inhibition at 100 µg/mL (Yarrowia lipolytica): 4 mm
IC50 (Leishmania major): 0.72 µg/mL (≈ 2.1 µM)

O=C(/C=C/c1ccc(-n2ccnc2)cc1)c1cc(Cl)ccc1Cl
zone of inhibition at 100 µg/mL (Aspergillus fumigatus): 19 mm
zone of inhibition at 100 µg/mL (Trichoderma viride): 10 mm
Activity [1]: 18.8%
zone of inhibition at 100 µg/mL (Aspergillus niger): 6 mm
zone of inhibition at 100 µg/mL (Yarrowia lipolytica): 10 mm
IC50 (Leishmania major): 0.99 µg/mL (≈ 2.88 µM)

O=C(/C=C/c1ccc(-n2ccnc2)cc1)c1ccccc1
zone of inhibition at 100 µg/mL (Aspergillus fumigatus): 18 mm
zone of inhibition at 100 µg/mL (Trichoderma viride): 3 mm
Activity [1]: 81.9%
zone of inhibition at 100 µg/mL (Aspergillus niger): 4 mm
zone of inhibition at 100 µg/mL (Yarrowia lipolytica): 4 mm
IC50 (Leishmania major): 0.91 µg/mL (≈ 3.32 µM)

O=C(/C=C/c1ccc(-n2ccnc2)cc1)c1ccc(Cl)c(Cl)c1Cl
zone of inhibition at 100 µg/mL (Aspergillus fumigatus): 10 mm
zone of inhibition at 100 µg/mL (Trichoderma viride): 6 mm
Activity [1]: 2.4%
zone of inhibition at 100 µg/mL (Aspergillus niger): 1 mm
zone of inhibition at 100 µg/mL (Yarrowia lipolytica): 6 mm
IC50 (Leishmania major): 0.63 µg/mL (≈ 1.67 µM)

O=C(/C=C/c1ccc(-n2ccnc2)cc1)c1ccc(Cl)cc1
zone of inhibition at 100 µg/mL (Aspergillus fumigatus): 20 mm
zone of inhibition at 100 µg/mL (Trichoderma viride): 9 mm
Activity [1]: 90.1%
zone of inhibition at 100 µg/mL (Aspergillus niger): 8 mm
zone of inhibition at 100 µg/mL (Yarrowia lipolytica): 10 mm
IC50 (Leishmania major): 0.92 µg/mL (≈ 2.98 µM)

NYSTATIN
inhibition zone (IZ) (Aspergillus fumigatus): 22 mm
inhibition zone (IZ) (Trichoderma viride): 17 mm
inhibition zone (IZ) (Aspergillus niger): 10 mm
inhibition zone (IZ) (Yarrowia lipolytica): 16 mm

O=C(/C=C/c1ccc(-n2ccnc2)cc1)c1ccc(Br)cc1
zone of inhibition at 100 µg/mL (Aspergillus fumigatus): 18 mm
zone of inhibition at 100 µg/mL (Trichoderma viride): 9 mm
Activity [1]: 42.1%
zone of inhibition at 100 µg/mL (Aspergillus niger): 4 mm
zone of inhibition at 100 µg/mL (Yarrowia lipolytica): 8 mm
IC50 (Leishmania major): 0.86 µg/mL (≈ 2.43 µM)

CCCOC(=O)c1cc(O)c(O)c(O)c1
Activity [1]: 91.3%

O=C(/C=C/c1ccc(-n2ccnc2)cc1)c1c(F)cccc1F
zone of inhibition at 100 µg/mL (Aspergillus fumigatus): 15 mm
zone of inhibition at 100 µg/mL (Trichoderma viride): 5 mm
Activity [1]: 69.5%
zone of inhibition at 100 µg/mL (Aspergillus niger): 4 mm
zone of inhibition at 100 µg/mL (Yarrowia lipolytica): 7 mm
IC50 (Leishmania major): 0.97 µg/mL (≈ 3.13 µM)

O=C(/C=C/c1ccc(-n2ccnc2)cc1)c1cccc(F)c1F
zone of inhibition at 100 µg/mL (Aspergillus fumigatus): 19 mm
zone of inhibition at 100 µg/mL (Trichoderma viride): 4 mm
Activity [1]: 16.7%
zone of inhibition at 100 µg/mL (Aspergillus niger): 4 mm
zone of inhibition at 100 µg/mL (Yarrowia lipolytica): 3 mm
IC50 (Leishmania major): 0.83 µg/mL (≈ 2.67 µM)

O=C(/C=C/c1ccc(-n2ccnc2)cc1)c1ccccc1Br
zone of inhibition at 100 µg/mL (Aspergillus fumigatus): 18 mm
zone of inhibition at 100 µg/mL (Trichoderma viride): 2 mm
Activity [1]: 76%
zone of inhibition at 100 µg/mL (Aspergillus niger): 4 mm
zone of inhibition at 100 µg/mL (Yarrowia lipolytica): 3 mm
IC50 (Leishmania major): 0.86 µg/mL (≈ 2.43 µM)

COc1ccc(C(=O)/C=C/c2ccc(-n3ccnc3)cc2)cc1OC
zone of inhibition at 100 µg/mL (Aspergillus fumigatus): 10 mm
zone of inhibition at 100 µg/mL (Trichoderma viride): 4 mm
Activity [1]: 51%
zone of inhibition at 100 µg/mL (Aspergillus niger): 3 mm
zone of inhibition at 100 µg/mL (Yarrowia lipolytica): 4 mm
IC50 (Leishmania major): 0.82 µg/mL (≈ 2.45 µM)

COc1ccc(C(=O)/C=C/c2ccc(-n3ccnc3)cc2)cc1
zone of inhibition at 100 µg/mL (Aspergillus fumigatus): 17 mm
zone of inhibition at 100 µg/mL (Trichoderma viride): 6 mm
Activity [1]: 66%
zone of inhibition at 100 µg/mL (Aspergillus niger): 3 mm
zone of inhibition at 100 µg/mL (Yarrowia lipolytica): 6 mm
IC50 (Leishmania major): 0.98 µg/mL (≈ 3.22 µM)

COc1cccc(C(=O)/C=C/c2ccc(-n3ccnc3)cc2)c1
zone of inhibition at 100 µg/mL (Aspergillus fumigatus): 16 mm
zone of inhibition at 100 µg/mL (Trichoderma viride): 8 mm
Activity [1]: 83.9%
zone of inhibition at 100 µg/mL (Aspergillus niger): 3 mm
zone of inhibition at 100 µg/mL (Yarrowia lipolytica): 7 mm
IC50 (Leishmania major): 0.98 µg/mL (≈ 3.22 µM)
